Assay results published in ChEMBL document CHEMBL1138854, “Synthesis and antitumor activity of guanylhydrazones from 6-(2,4-dichloro-5-nitrophenyl)imidazo[2,1-b]thiazoles and 6-pyridylimidazo[2,1-b]thiazoles(1)” (2006).
Where “and” joins values, the source holds several entries; their conditions need not be identical. Equal entries are not always repeated.

Legend:
[1] = Antitumor activity against ovarian cell lines of the NCI60 panel; type: functional; details: Homo sapiens; for TGI: read-out: pTGI (converted)
Outline: (§1)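 Run by NCI in the 60-cell-line panel (details in Supporting Information). Highest concentration 10^-4 M unless noted (one case 10-2.6 M). Values expressed as -log molar concentration giving 50% growth inhibition (pGI50), total cytostasis (pTGI) or 50% cell kill (pLC50); only values >4.00 reported; mean graph midpoint is the calculated panel mean.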

[2] = Antitumor activity against melanoma cell lines of the NCI60 panel; type: functional; details: Homo sapiens; for TGI: read-out: pTGI (converted); outline: as §1
[3] = Antitumor activity against renal cell lines of the NCI60 panel; type: functional, Homo sapiens; details: for TGI: read-out: pTGI (converted); outline: as §1
NSCLC = experiment: Antitumor activity against NSCLC cell lines of the NCI60 panel; type: functional; details: Homo sapiens; for TGI: read-out: pTGI (converted); outline: as §1
[4] = Antitumor activity against leukemia cell lines of the NCI60 panel; type: functional; details: Homo sapiens; for TGI: read-out: pTGI (converted); outline: as §1
[5] = Antitumor activity against prostate cell lines of the NCI60 panel; type: functional; details: Homo sapiens; for TGI: read-out: pTGI (converted); outline: as §1
[6] = Antitumor activity against colon cell lines of the NCI60 panel; type: functional; details: Homo sapiens; for TGI: read-out: pTGI (converted); outline: as §1
[7] = Antitumor activity against breast cell lines of the NCI60 panel; type: functional; details: Homo sapiens; for TGI: read-out: pTGI (converted); outline: as §1
[8] = Antitumor activity against CNS cell lines of the NCI60 panel; type: functional; details: Homo sapiens; for TGI: read-out: pTGI (converted); outline: as §1

Row | SMILES | GI50 [1] | TGI [1] | GI50 [2] | TGI [2] | GI50 ([3]; Homo sapiens, renal) | GI50 (NSCLC) | TGI (NSCLC) | GI50 [4] | TGI [4] | GI50 [5] | TGI [5] | GI50 [6] | TGI [6] | GI50 [7] | TGI [7] | GI50 [8] | TGI [8] | TGI ([3]; Homo sapiens, renal) | LC50 [3] | LC50 ([3]; Homo sapiens, renal, read-out: Log LC50 (converted))
1 | Cc1cn2c(/C=N/NC(=N)N)c(-c3cccnc3)nc2s1 | 15.8 µM | 36.3 µM | 10.2 µM | 25.7 µM | 9.55 µM | 13.8 µM | 36.3 µM | 4.79 µM | 51.3 µM | 6.92 µM | 24.5 µM | 5.62 µM | 20.9 µM | 7.08 µM | 22.4 µM | 12 µM | 28.2 µM |  |  | 
2 | N=C(N)N/N=C/c1c(-c2ccccn2)nc2sc(Cl)cn12 | 7.08 µM | 14.5 µM | 7.76 µM | 15.1 µM | 7.94 µM | 8.71 µM | 18.6 µM | 4.37 µM | 13.2 µM | 9.33 µM | 17.8 µM | 7.08 µM | 15.1 µM | 8.91 µM | 20.9 µM | 5.62 µM | 11.5 µM | 15.1 µM |  | 
3 | Cc1sc2nc(-c3ccncc3)c(/C=N/NC(=N)N)n2c1C | 53.7 µM | 97.7 µM | 38 µM | 83.2 µM | 39.8 µM | 38.9 µM | 97.7 µM | 30.2 µM | 95.5 µM | 55 µM |  | 35.5 µM | 79.4 µM | 43.7 µM | 91.2 µM | 38.9 µM | 93.3 µM | 89.1 µM |  | 
4 | CC(/C=N/NC(=N)N)=N\NC(=N)N [MITOGUAZONE] | 15.8 µM | 316 µM | 39.8 µM | 316 µM | 20 µM | 25.1 µM | 316 µM | 7.94 µM | 631 µM | 100 µM | 1580 µM | 12.6 µM | 501 µM | 15.8 µM | 316 µM | 20 µM | 251 µM |  | 501 µM and 2000 µM | 
5 | N=C(N)N/N=C/c1c(-c2cccnc2)nc2sc(Cl)cn12 | 15.5 µM | 36.3 µM | 18.2 µM | 36.3 µM | 18.2 µM | 20 µM | 41.7 µM | 13.8 µM | 42.7 µM | 15.1 µM | 28.2 µM | 8.51 µM | 21.9 µM | 16.6 µM | 46.8 µM | 15.1 µM | 31.6 µM | 35.5 µM |  | 
6 | N=C(N)N/N=C/c1c(-c2cc([N+](=O)[O-])c(Cl)cc2Cl)nc2n1CCS2 | 1.32 µM | 2.82 µM | 0.759 µM | 2.51 µM | 1.17 µM | 1.15 µM | 2.57 µM | 0.339 µM | 3.16 µM | 0.813 µM | 3.09 µM | 0.447 µM | 2.19 µM | 0.617 µM | 10.5 µM | 0.302 µM | 9.55 µM | 2.88 µM |  | 
7 | N=C(N)N/N=C/c1c(-c2ccc(Cl)c([N+](=O)[O-])c2)nc2n1CCS2 | 9.77 µM | 30.9 µM | 8.32 µM | 24 µM | 10 µM | 10.5 µM | 38.9 µM | 3.09 µM | 13.2 µM | 6.61 µM | 20.9 µM | 6.61 µM | 17.4 µM | 11.5 µM | 27.5 µM | 6.92 µM | 25.7 µM |  |  | 
8 | CCc1cn2c(/C=N/NC(=N)N)c(-c3cc([N+](=O)[O-])c(Cl)cc3Cl)nc2s1 | 1.58 µM | 3.09 µM | 1.51 µM | 2.82 µM | 1.51 µM | 1.7 µM | 3.16 µM | 0.933 µM | 3.24 µM | 1.58 µM | 3.09 µM | 1.38 µM | 2.95 µM | 1.66 µM | 4.27 µM | 1.45 µM | 2.82 µM |  |  | 
9 | Cc1cn2c(/C=N/NC(=N)N)c(-c3cc([N+](=O)[O-])c(Cl)cc3Cl)nc2s1 | 2.09 µM | 19.5 µM | 2.29 µM |  | 2.09 µM | 2.51 µM | 19.5 µM | 1.62 µM |  |  | 2.34 µM | 0.661 µM | 49 µM | 4.17 µM |  | 2.14 µM |  | 11.7 µM |  | 60.3 µM
10 | N=C(N)N/N=C/c1c(-c2cc([N+](=O)[O-])c(Cl)cc2Cl)nc2sccn12 | 1.86 µM | 3.55 µM | 1.58 µM | 3.02 µM | 2 µM | 1.78 µM | 3.47 µM | 1.45 µM | 4.27 µM | 2.09 µM |  | 1.02 µM | 2.14 µM | 2.82 µM | 6.03 µM | 1.55 µM | 3.47 µM |  |  | 
11 | Cc1cn2c(/C=N/NC(=N)N)c(-c3ccncc3)nc2s1 | 16.6 µM | 34.7 µM | 19.5 µM | 39.8 µM | 23.4 µM | 16.6 µM | 33.1 µM | 9.77 µM | 28.2 µM | 17.4 µM | 32.4 µM | 15.8 µM | 34.7 µM | 34.7 µM | 47.9 µM | 16.2 µM | 30.9 µM | 42.7 µM |  | 
12 | Cc1sc2nc(-c3cc([N+](=O)[O-])c(Cl)cc3Cl)c(/C=N/NC(=N)N)n2c1C | 5.25 µM | 24 µM | 5.01 µM | 16.2 µM | 8.71 µM | 11 µM | 47.9 µM | 2.09 µM | 22.4 µM | 9.12 µM | 38 µM | 4.27 µM | 29.5 µM | 7.24 µM | 35.5 µM | 11.2 µM | 67.6 µM |  |  | 
13 | Cc1cn2c(/C=N/NC(=N)N)c(-c3ccccn3)nc2s1 | 17.4 µM | 63.1 µM | 9.77 µM | 28.8 µM | 7.94 µM | 10.2 µM | 32.4 µM | 3.63 µM |  | 7.94 µM | 39.8 µM | 8.13 µM | 29.5 µM | 8.91 µM | 37.2 µM | 8.13 µM | 26.9 µM |  |  | 
14 | N=C(N)N/N=C/c1c(-c2cc([N+](=O)[O-])c(Cl)cc2Cl)nc2sc(Cl)cn12 | 19.5 µM | 66.1 µM | 11.2 µM | 53.7 µM | 29.5 µM | 22.9 µM | 72.4 µM | 3.55 µM | 44.7 µM | 19.1 µM | 93.3 µM | 5.75 µM | 50.1 µM | 10.5 µM | 38.9 µM | 10.7 µM | 64.6 µM | 81.3 µM |  | 
15 | Cc1csc2nc(-c3cc([N+](=O)[O-])c(Cl)cc3Cl)c(/C=N/N=C(N)N)n12 | 17 µM | 37.2 µM | 16.2 µM | 31.6 µM | 17 µM | 17 µM | 35.5 µM | 2.51 µM | 25.7 µM | 16.6 µM | 35.5 µM | 15.1 µM | 33.1 µM | 15.5 µM | 32.4 µM | 17.8 µM | 34.7 µM | 33.1 µM |  | 
